≈ marks a conversion by molar mass, not a printed value.
Assays:
in vivo [1] = conditions: mouse, po, 40 mg/kg
Streptococcus pneumoniae = assay: In vitro antibacterial activity against Streptococcus pneumoniae A 9585; format: functional
Enterobacter cloacae = assay: In vitro antibacterial activity against Enterobacter cloacae A 9656; format: functional
Mus musculus [2] = species: Mus musculus; conditions: in vivo, po, 40 mg/kg
Haemophilus influenzae = assay: In vitro antibacterial activity against Haemophilus influenzae A 21515; format: functional
Staphylococcus aureus [3] = assay: Compound was tested for the dose to protect 50% of mice from lethal infection against Staphylococcus aureus A 9606 after peroral administration to OF1-strain of female Swiss mice.; format: functional; conditions: po, read-out: PD50
In short: (§1)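 Compounds dissolved in sterile water and given orally to female OF1 Swiss mice weighing 18-25 g, five mice per group.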

Escherichia coli [4] = assay: In vitro antibacterial activity against Escherichia coli A 15119; format: functional
[5] = Compound was evaluated in vivo in blood samples from the orbital sinus for its concentration after an intramuscular administration of 40 mg/kg in mice; format: ADME, organism-based; parameters: dose 40 mg/kg, route intramuscular; conditions: mouse, im
In short: (§2)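 Mice were dosed at 40 mg/kg, either orally with a blunt needle and syringe or intramuscularly, with separate groups for each route. Blood was drawn from the orbital sinus at 5, 15, 30, 60, 120 and 180 min. Urine was pooled over 24 h. Drug levels were measured by agar disk diffusion microbioassay with Salmonella enteritidis A9531 as the assay organism.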

Staphylococcus aureus [6] = assay: In vitro antibacterial activity against Staphylococcus aureus A 24227; format: functional
[7] = Compound was tested for the dose to protect 50% of mice from lethal infection against Streptococcus pneumoniae after peroral administration to OF1-strain of female Swiss mice.; format: functional; conditions: po, read-out: PD50
In short: as §1

Proteus mirabilis = assay: In vitro antibacterial activity (minimum inhibitory concentration, MIC) against Proteus mirabilis A 9900; format: functional
Serratia marcescens = assay: In vitro antibacterial activity (minimum inhibitory concentration) against Serratia marcescens A 20019.; format: functional
Pseudomonas aeruginosa [8] = assay: Compound was tested in vitro for its antibacterial activity (minimum inhibitory concentration, MIC) against Pseudomonas aeruginosa A 9843; format: functional
Escherichia coli [9] = assay: Compound was tested for the dose to protect 50% of mice from lethal infection against Escherichia coli A 15119 after peroral administration to OF1-strain of female Swiss mice.; format: functional; conditions: po, read-out: PD50
In short: as §1

Enterococcus faecalis [10] = assay: In vitro antibacterial activity against Enterococcus faecalis A 9809; format: functional
Staphylococcus aureus [11] = assay: In vitro antibacterial activity (minimum inhibitory concentration, MIC) against Staphylococcus aureus A 9537.; format: functional
Pseudomonas aeruginosa [12] = assay: Compound was tested for the dose to protect 50% of mice from lethal infection against Pseudomonas aeruginosa A9843 after peroral administration to OF1-strain of female Swiss mice.; format: functional; conditions: po, read-out: PD50
In short: as §1

Mus musculus [13] = assay: Compound was evaluated in vivo in blood samples from the orbital sinus for its concentration using Area under the time-concentration curve after 40 mg/kg intramuscular administration to mice; format: ADME, organism-based; parameters: dose 40 mg/kg, route intramuscular; conditions: im
In short: as §2

Bacteroides fragilis = assay: Compound was tested in vitro for its antibacterial activity (minimum inhibitory concentration) against Bacteroides fragilis A 22862.; format: functional; conditions: A22862
Klebsiella pneumoniae = assay: In vitro antibacterial activity against Klebsiella pneumoniae A 9664; format: functional
Morganella morganii = assay: In vitro antibacterial activity against Morganella morganii A 15153; format: functional
Mus musculus [14] = assay: Compound was evaluated in vivo in urine sample collected over 24 hours for its concentration after 40 mg/kg intramuscular administration to mice; format: functional
In short: as §2

[15] = Compound was evaluated in vivo in blood samples from the orbital sinus for its half life after 40 mg/kg of intramuscular administration in mice.; format: ADME, organism-based; parameters: dose 40 mg/kg, route intramuscular; conditions: mouse, im
Mus musculus [16] = assay: Compound was evaluated in vivo in urine sample collected over 24 hours for its concentration after 40 mg/kg peroral administration to mice; format: functional; conditions: route oral
In short: as §2

[17] = Compound was evaluated in vivo in blood samples from the orbital sinus for its concentration after a intramuscular administration 40 mg/kg in mice; format: ADME, organism-based; parameters: dose 40 mg/kg, route intramuscular; conditions: mouse, im
In short: as §2

in vivo [18] = conditions: mouse, blood, po, 40 mg/kg
Canis familiaris [19] = species: Canis familiaris; conditions: dog, in vivo, po, 25 mg/kg
Canis familiaris [20] = assay: Compound was evaluated in vivo in urine sample collected over 24 hours for its concentration after 25 mg/kg peroral administration to dogs.; conditions: route oral
in vivo [21] = conditions: dog, po, 25 mg/kg
in vivo [22] = conditions: dog, po, 25 mg/kg; remark: listed apart in the source
Enterococcus faecalis [23] = assay: Compound was tested in vitro for its antibacterial activity (minimum inhibitory concentration) against Enterococcus faecalis A 9809 (gram positive).; format: functional
[24] = Compound was evaluated in vivo in blood samples from the orbital sinus for its concentration after an intramuscular administration of 40 mg/kg in mice.; format: ADME, organism-based; parameters: dose 40 mg/kg, route intramuscular; conditions: mouse, im
In short: as §2

Mus musculus [25] = assay: Compound was evaluated in vivo in urine sample collected over 24 hours for its concentration after 40 mg/kg an intramuscular administration to mice; format: functional
In short: as §2

[26] = Compound was evaluated in vivo in blood samples from the orbital sinus for its concentration after a peroral administration of 40 mg/kg in mice; format: ADME, organism-based; parameters: dose 40 mg/kg, route oral; conditions: mouse, po
In short: as §2

SMILES | Cmax (in vivo [1]; blood) | MIC (Streptococcus pneumoniae) | MIC (Enterobacter cloacae) | AUC (Mus musculus [2]) | MIC (Haemophilus influenzae) | ED50 (Staphylococcus aureus [3]) | MIC (Escherichia coli [4]) | MIC (Staphylococcus aureus [6]) | ED50 [7] | MIC (Proteus mirabilis) | MIC (Serratia marcescens) | MIC (Pseudomonas aeruginosa [8]) | MIC (Enterococcus faecalis [10]) | MIC (Staphylococcus aureus [11]) | ED50 (Pseudomonas aeruginosa [12]) | AUC (Mus musculus [13]) | MIC (Bacteroides fragilis) | MIC (Klebsiella pneumoniae) | MIC (Morganella morganii) | UR (Mus musculus [16]) | also measured
CC(C)(CF)n1cc(C(=O)O)c(=O)c2cc(F)c(N3CC4C[C@@H]3CN4)nc21.Cl | 4000 ng/mL | 0.5 µg/mL | 0.13 µg/mL | 7000 ng·h/mL | 0.13 µg/mL | 25 mg/kg | 0.06 µg/mL | 2 µg/mL | 57.4 mg/kg | 0.5 µg/mL | 0.25 µg/mL | 0.5 µg/mL | 2 µg/mL | 0.25 µg/mL | 4.9 mg/kg | 20000 ng·h/mL | 8 µg/mL | 0.25 µg/mL | 0.25 µg/mL |  | Cmax [5]: 8000 ng/mL; S: 200 µg/mL; ED50 (Escherichia coli [9]): 2.4 mg/kg
CN1CCN(c2c(F)cc3c(=O)c(C(=O)O)cn(CCF)c3c2F)CC1 [FLEROXACIN] | 12000 ng/mL | 2 µg/mL (≈ 5.42 µM) | 0.13 µg/mL (≈ 0.352 µM) | 23000 ng·h/mL | 0.13 µg/mL (≈ 0.352 µM) |  | 0.03 µg/mL (≈ 0.0812 µM) | 0.25 µg/mL (≈ 0.677 µM) |  | 0.06 µg/mL (≈ 0.162 µM) | 0.13 µg/mL (≈ 0.352 µM) | 2 µg/mL (≈ 5.42 µM) | 8 µg/mL (≈ 21.7 µM) | 0.06 µg/mL (≈ 0.162 µM) |  | 32000 ng·h/mL | 1 µg/mL (≈ 2.71 µM) | 0.13 µg/mL (≈ 0.352 µM) | 0.03 µg/mL (≈ 0.0812 µM) | 51% | UR (Mus musculus [14]): 64%; half-life [15]: 1.02 h; Cmax [17]: 20000 ng/mL; half-life (in vivo [18]): 0.967 h
CC(C)(C)n1cc(C(=O)O)c(=O)c2cc(F)c(N3C[C@H]4C[C@@H]3CN4)nc21 | 10000 ng/mL | 0.13 µg/mL (≈ 0.361 µM) | 0.016 µg/mL (≈ 0.0444 µM) | 14000 ng·h/mL | 0.03 µg/mL (≈ 0.0832 µM) | 1.6 mg/kg | 0.008 µg/mL (≈ 0.0222 µM) | 0.03 µg/mL (≈ 0.0832 µM) | 29.7 mg/kg | 0.06 µg/mL (≈ 0.166 µM) | 0.06 µg/mL (≈ 0.166 µM) | 0.25 µg/mL (≈ 0.694 µM) | 0.5 µg/mL (≈ 1.39 µM) | 0.03 µg/mL (≈ 0.0832 µM) | 4.7 mg/kg | 25000 ng·h/mL | 4 µg/mL (≈ 11.1 µM) | 0.016 µg/mL (≈ 0.0444 µM) | 0.06 µg/mL (≈ 0.166 µM) | 34% | AUC (Canis familiaris [19]): 55000 ng·h/mL; UR (Canis familiaris [20]): 20%; UR (Mus musculus [14]): 39%; half-life [15]: 1.58 h; Cmax [5]: 13000 ng/mL; S: 80 µg/mL; ED50 (Escherichia coli [9]): 1.8 mg/kg; half-life (in vivo [21]): 4.5 h; Cmax (in vivo [22]): 5600 ng/mL; half-life (in vivo [18]): 1.6 h
CC(C)(C)n1cc(C(=O)O)c(=O)c2cc(F)c(N3C[C@H]4CC3CN4)cc21 |  |  | 0.25 µg/mL (≈ 0.696 µM) |  |  |  | 0.5 µg/mL (≈ 1.39 µM) |  |  | 4 µg/mL (≈ 11.1 µM) | 4 µg/mL (≈ 11.1 µM) | 0.5 µg/mL (≈ 1.39 µM) |  | 0.5 µg/mL (≈ 1.39 µM) |  |  |  | 0.13 µg/mL (≈ 0.362 µM) | 2 µg/mL (≈ 5.56 µM) |  | MIC (Enterococcus faecalis [23]): 2 µg/mL (≈ 5.56 µM)
O=C(O)c1cn(C2CC2)c2cc(N3CCNCC3)c(F)cc2c1=O [CIPROFLOXACIN] |  | 0.25 µg/mL (≈ 0.754 µM) |  | 7000 ng·h/mL | 0.03 µg/mL (≈ 0.0905 µM) | 31 mg/kg |  | 0.13 µg/mL (≈ 0.392 µM) | > 69 mg/kg | 0.008 µg/mL (≈ 0.0241 µM) | 0.03 µg/mL (≈ 0.0905 µM) |  | 0.5 µg/mL (≈ 1.51 µM) | 0.06 µg/mL (≈ 0.181 µM) | 2.6 mg/kg | 21000 ng·h/mL | 4 µg/mL (≈ 12.1 µM) | 0.06 µg/mL (≈ 0.181 µM) |  | 30% | Cmax (in vivo [1]; in vivo): 6000 ng/mL; UR (Canis familiaris [20]): 17%; UR (Mus musculus [14]): 46%; Cmax [5]: 15000 ng/mL; ED50 (Escherichia coli [9]): 0.4 mg/kg; Cmax (in vivo [22]): 3000 ng/mL
CC(C)(C)n1cc(C(=O)O)c(=O)c2cc(F)c(N3CC[C@H](N)C3)cc21.CS(=O)(=O)O |  | 0.06 µg/mL | 0.06 µg/mL | 5000 ng·h/mL | 0.008 µg/mL | 14.4 mg/kg | 0.016 µg/mL | 0.03 µg/mL | > 25 mg/kg | 0.06 µg/mL | 0.13 µg/mL | 0.25 µg/mL | 0.13 µg/mL | 0.008 µg/mL | 10.2 mg/kg | 15000 ng·h/mL | 8 µg/mL | 0.5 µg/mL | 0.13 µg/mL | 14% | AUC (Canis familiaris [19]): 30000 ng·h/mL; UR (Canis familiaris [20]): 7.7%; half-life [15]: 0.9 h; Cmax [24]: 6000 ng/mL; UR (Mus musculus [25]): 24%; S: 250 µg/mL; ED50 (Escherichia coli [9]): 9.5 mg/kg; half-life (in vivo [21]): 4 h; Cmax (in vivo [22]): 2800 ng/mL; Cmax [26]: 3000 ng/mL; half-life (in vivo [18]): 1.1 h
CC(C)(CF)n1cc(C(=O)O)c(=O)c2cc(F)c(N3CC[C@H](N)C3)cc21.CS(=O)(=O)O | 1000 ng/mL | 0.06 µg/mL | 0.004 µg/mL | 600 ng·h/mL | 0.016 µg/mL | 26.4 mg/kg | 0.002 µg/mL | 0.016 µg/mL | > 50 mg/kg | 0.004 µg/mL | 0.016 µg/mL | 0.13 µg/mL | 0.13 µg/mL | 0.03 µg/mL | 23.7 mg/kg | 14000 ng·h/mL | 2 µg/mL | 0.004 µg/mL | 0.002 µg/mL | 4% | AUC (Canis familiaris [19]): 7300 ng·h/mL; UR (Canis familiaris [20]): 4.6%; UR (Mus musculus [14]): 27%; half-life [15]: 1.82 h; S: 370 µg/mL; half-life (in vivo [21]): 7 h; Cmax (in vivo [22]): 600 ng/mL; Cmax [17]: 8000 ng/mL

— ChEMBL document CHEMBL1125733, “Fluoronaphthyridines and -quinolones as antibacterial agents. 3. Synthesis and structure-activity relationships of new 1-(1,1-dimethyl-2-fluoroethyl), 1-[1-methyl-1-(fluoromethyl)-2-fluoroethyl], and 1-[1,1-(difluoromethyl)-2-fluoroethyl] substituted derivatives” (J Med Chem, 1991)
